“Also recorded” adds a separate entry of the source.
Experiments:
AT2 receptor [1] = assay: Neurite outgrowth assay in NG108-15 cells; assay type: cell-based; details: for Function (10 nM): three days, alone, with 10 μM PD 123319 or 100 nM Ang II
In short: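 NG108-15 cells (passages 18–25; DMEM, 10% FBS, HAT, gentamycin; 37 °C, 7% CO2) plated at 3.6 × 10^4 cells/35 mm dish. They were treated once daily for three days from 24 h post-plating with 10 nM test compound (some also 100 nM). Test compound was added alone or 30 min before 100 nM Ang II; 10 μM PD 123319 was given 30 min before agonist. On day 4, phase-contrast micrographs were scored as % of ≥400 cells bearing a neurite longer than the cell body. Duplicates, three independent experiments, mean ± SEM, two-way ANOVA.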

AT2 receptor [2] = biological target: T1, AT2 receptor (Sus scrofa, UniProt A0A4X1W622); assay: AT2 receptor binding, displacement of [125I]Ang II from pig uterus; details: versus compound 3
T1 sequence (A0A4X1W622 1-362): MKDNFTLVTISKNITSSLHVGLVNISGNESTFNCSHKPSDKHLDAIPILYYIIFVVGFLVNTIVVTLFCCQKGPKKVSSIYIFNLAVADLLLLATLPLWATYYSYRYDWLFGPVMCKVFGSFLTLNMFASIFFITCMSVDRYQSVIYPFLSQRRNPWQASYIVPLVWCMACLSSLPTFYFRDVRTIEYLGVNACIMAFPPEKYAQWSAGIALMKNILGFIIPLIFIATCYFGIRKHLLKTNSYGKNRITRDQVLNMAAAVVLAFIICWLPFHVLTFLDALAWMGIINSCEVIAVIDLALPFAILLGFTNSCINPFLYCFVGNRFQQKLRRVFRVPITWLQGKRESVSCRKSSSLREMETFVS

AT2 receptor [3] = details: cited from earlier work; for Induction of neurite outgrowth: NG108-15 cells
p42/p44mapk pathway = details: cited from earlier work
AT2 receptor [4] = details: AT2R antagonist; cited from earlier work

With `CCCCOC(=O)NS(=O)(=O)c1cc2c(cc1-c1cccc(Cn3ccnc3)c1)CCC2C(C)C` (centres unmarked) [Compound 10a, N-(Butoxycarbonyl)-5-[3-(imidazol-1-yl)-methylphenyl]-1-isopropylindan-6-sulfonamide] the “Function (10 nM)” value (AT2 receptor [1]; 10 nM, NG108-15 cells) was “Antagonist”.

For `CCCCOC(=O)NS(=O)(=O)c1cc2c(cc1-c1ccc(Cn3ccnc3)cc1)CCC2C(C)C` (centres unmarked) [Compound 9a, N-(Butoxycarbonyl)-5-[4-(imidazol-1-yl)-methylphenyl]-1-isopropylindan-6-sulfonamide], the “Function (10 nM)” value (AT2 receptor [1]; 10 nM, NG108-15 cells) was “agonistic properties; also recorded: Agonist”.

For `CCCCOC(=O)NS(=O)(=O)c1ccc2c(c1-c1cccc(Cn3ccnc3)c1)CCC2C(C)C` (centres unmarked) [Compound 8b, N-(Butoxycarbonyl)-4-[3-(imidazol-1-yl)-methylphenyl]-1-isopropylindan-5-sulfonamide], the “Function (10 nM)” value (AT2 receptor [1]; 10 nM, NG108-15 cells) was “Antagonist”.

For `CCCCOC(=O)NS(=O)(=O)c1cc2c(cc1-c1cccc(Cn3ccnc3)c1)CCC2C(C)C` (centres unmarked) [Compound 10b, N-(Butoxycarbonyl)-5-[3-(imidazol-1-yl)-methylphenyl]-1-isopropylindan-6-sulfonamide], the “Function (10 nM)” value (AT2 receptor [1]; 10 nM, NG108-15 cells) was “agonistic effect; also recorded: Agonist”.

For `CCCCOC(=O)NS(=O)(=O)c1ccc2c(c1-c1ccc(Cn3ccnc3)cc1)CCC2C(C)C` (centres unmarked) [Compound 7a, N-(Butoxycarbonyl)-4-[4-(imidazol-1-yl)-methylphenyl]-1-isopropylindan-5-sulfonamide], the “Loss in affinity compared to non rigidified analogue 3” value (AT2 receptor [2]) was ~200 times, the “Degree of neurite outgrowth induced” value (AT2 receptor [1]; 10 nM, NG108-15 cells) was “highest degree of neurite outgrowth among this set of compounds” and the “Function (10 nM)” value (AT2 receptor [1]; 10 nM, NG108-15 cells) was “strong agonistic effect; also recorded: Agonist”.

In the case of `CCCCOC(=O)NS(=O)(=O)c1ccc2c(c1-c1ccc(Cn3ccnc3)cc1)CCC2C(C)C` (centres unmarked) [Compound 7b, N-(Butoxycarbonyl)-4-[4-(imidazol-1-yl)-methylphenyl]-1-isopropylindan-5-sulfonamide], the “Function (10 nM)” value (AT2 receptor [1]; 10 nM, NG108-15 cells) is reported as “antagonism; also recorded: Antagonist”.

In the case of “Nα-nicotinoyl-Tyr-(Nα-Cbz-Arg)-Lys-His-Pro-Ile [CGP-42112]”, the “Induction of neurite outgrowth” value (AT2 receptor [3]) is given as “induces neurite outgrowth”.

For `CCCCOC(=O)NS(=O)(=O)c1cc2c(cc1-c1ccc(Cn3ccnc3)cc1)CCC2C(C)C` (centres unmarked) [Compound 9b, N-(Butoxycarbonyl)-5-[4-(imidazol-1-yl)-methylphenyl]-1-isopropylindan-6-sulfonamide], the “Function (10 nM)” value (AT2 receptor [1]; 10 nM, NG108-15 cells) was “agonistic properties; also recorded: Agonist”.

In the case of `CC(C)(C)c1cc(C=C(C#N)C(N)=S)cc(C(C)(C)C)c1O` [AG879, α-cyano-(3,5-di-t-butyl-4-hydroxy)thiocinnamide], the “Effect on neurite outgrowth (inhibition)” value (AT2 receptor [3]) is given as “total” and the “Inhibition of the p42/p44mapk pathway” value (p42/p44mapk pathway) is given as “only partially inhibits”.

With `CCCCOC(=O)NS(=O)(=O)c1ccc2c(c1-c1cccc(Cn3ccnc3)c1)CCC2C(C)C` (centres unmarked) [Compound 8a, N-(Butoxycarbonyl)-4-[3-(imidazol-1-yl)-methylphenyl]-1-isopropylindan-5-sulfonamide] the “Function (10 nM)” value (AT2 receptor [1]; 10 nM, NG108-15 cells) was “Antagonist”.

In the case of “Ang II: hypertensive octapeptide angiotensin II”, the “Induction of neurite outgrowth” value (AT2 receptor [3]) is given as “induces neurite outgrowth”.

In the case of `Cc1cc(Cn2cnc3c2C[C@@H](C(=O)O)N(C(=O)C(c2ccccc2)c2ccccc2)C3)ccc1N(C)C` [PD 123319, reference compound], the “Effect of co-incubation on induced neurite outgrowth” value (AT2 receptor [1]; 10 μM PD 123319 co-incubated with agonists) is given as “reduced the induced neurite outgrowth”, the “Morphology on treatment alone” value (AT2 receptor [1]; PD 123319 alone, data not shown) is given as “did not alter the morphology compared to untreated cells” and the IC50 (AT2 receptor [4]) is given as 34 nM.

Reference: PMC7451071 (MedChemComm, 2019)
